Laboratory results: article PMC3297693 (Journal of Medicinal Chemistry, 2012)
Entries after “also recorded” stand apart in the source; their conditions may differ. Structures can show the parent of a compound that is named as a salt.

Tests used:
full NCI 60 cell panel = assay: NCI 60 five-concentration screen, mean graph midpoint of all cell lines; assay type: cell-based; conditions: Homo sapiens, 48 h; for GI50: read-out: GI50 MG-MID (mean GI50); for IC (TGI): read-out: TGI MG-MID
HT-29 colon cancer cells [1] = assay: Cell cycle distribution by flow cytometry; assay type: cell-based, Human; conditions: HT-29 cells, 24 h
Method in brief: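 HT-29 cells grown in RPMI 1640 with 10% FBS and 2 mM L-glutamine (37 °C, 5% CO2). Test compound was added from a 10 mmol/L DMSO stock (0.01% DMSO final; DMSO-only controls) for 24 h. Cells were fixed in 70% ethanol at −20 °C for ≥12 h, treated with RNase A (10 μg/mL, 37 °C, 30 min) and stained with PI (50 μg/mL). DNA content was read by flow cytometry; one experiment representative of three.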

HT-29 colon cancer cells [2] = assay: Cell viability by trypan blue exclusion; assay type: cell-based, Human; conditions: HT-29 cells, 24 h, 100 or 500 nM tested
Method in brief: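 HT-29 cells in RPMI 1640/10% FBS/2 mM L-glutamine were plated at 2×10^4 cells/cm2. They were treated in triplicate for 24 h with 100 or 500 nM test compound (0.01% DMSO final; DMSO-only controls). Viable cells were counted by trypan blue exclusion. Values are means ± s.e.m. of three determinations.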

[3] = system: caspase proteases (DEVDase activity); assay: DEVDase; assay type: cell-based, Human; conditions: HT-29 cells, 500 nM, 48 h
Method in brief: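 HT-29 cells in RPMI 1640/10% FBS were exposed to 500 nM test compound for 48 h, with 0.01% DMSO and DMSO-only controls. DEVD-hydrolysing caspase (DEVDase) activity was measured fluorometrically in cell extracts. Values are means ± s.e.m. of four determinations.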

HT-29 colon cancer cells [4] = assay: Mitochondrial membrane potential with DiOC6; assay type: cell-based, Human; conditions: HT-29 cells, 500 nM, 24 h
Method in brief: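 After 24 h in 500 nM test compound (0.01% DMSO; DMSO controls), HT-29 cells at 1×10^6 cells/mL were stained with 4 nM DiOC6 for 40 min at 37 °C in the dark. Cells were counterstained with PI at 5 μg/mL to exclude dead cells. Green fluorescence was read by flow cytometry with logarithmic amplification; one experiment representative of three to five.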

HT-29 colon cancer cells [5] = assay: Intracellular ROS content with DHE; assay type: cell-based, Human; conditions: HT-29 cells, 500 nM, 24 h
Method in brief: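 HT-29 cells were treated with 500 nM test compound for 24 h (0.01% DMSO; DMSO controls). They were then loaded with 5 μM dihydroethidium (from 10 mM DMSO stock) for 30 min at 37 °C to detect superoxide. Red fluorescence was read by flow cytometry with logarithmic amplification; one experiment representative of three to five.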

Bax = Bax expression and translocation by confocal microscopy; assay type: cell-based, Human; conditions: HT-29 cells, 500 nM, 24 h
Akt(Ser473) = assay: Kinase phosphorylation by Western blotting: Akt; assay type: cell-based, Human; conditions: HeLa cells, 1 μM, 3 h
Method in brief: (§1)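 HeLa cells in RPMI 1640/10% FBS/2 mM L-glutamine were exposed to 1 μM test compound for 3 h (0.01% DMSO). Lysates were cleared at 15,000 × g for 15 min and boiled 4 min, and 80 μg protein was run on SDS-PAGE. Proteins were blotted to nitrocellulose and probed with antibodies to total and phosphorylated kinase, then a peroxidase anti-rabbit IgG (1 h). Bands were detected by ECL chemiluminescence.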

mTOR(Ser2448) = assay: Kinase phosphorylation by Western blotting: mTOR; assay type: cell-based, Human; conditions: HeLa cells, 1 μM, 3 h
Method in brief: as §1

ERK1/2(Thr202/Tyr204) = assay: Kinase phosphorylation by Western blotting: ERK1/2; assay type: cell-based, Human; conditions: HeLa cells, 1 μM, 3 h
Method in brief: as §1

JNK(Thr183/Tyr185) = assay: Kinase phosphorylation by Western blotting: JNK; assay type: cell-based, Human; conditions: HeLa cells, 1 μM, 3 h
Method in brief: as §1

p38MAPK(Thr180/Tyr182) = assay: Kinase phosphorylation by Western blotting: p38MAPK; assay type: cell-based, Human; conditions: HeLa cells, 1 μM, 3 h
Method in brief: as §1

AMPK(Thr172) = assay: Kinase phosphorylation by Western blotting: AMPK; assay type: cell-based, Human; conditions: HeLa cells, 1 μM, 3 h
Method in brief: as §1

Renal = assay: NCI 60 five-concentration screen, renal subpanel; assay type: cell-based; conditions: Homo sapiens, 48 h, read-out: TGI Renal
CNS = assay: cells; assay type: cell-based; conditions: Homo sapiens, 48 h, read-out: TGI CNS
Leukemia = assay: cells; assay type: cell-based; conditions: Homo sapiens, 48 h, read-out: TGI Leukemia
tubulin = tubulin (Bos taurus, UniProt Q6B856); assay: Tubulin assembly assay; assay type: biochemical, Bovine; conditions: 10 μM tubulin, 20 min incubation at 30 °C
Sequence of tubulin (Q6B856 whole entry): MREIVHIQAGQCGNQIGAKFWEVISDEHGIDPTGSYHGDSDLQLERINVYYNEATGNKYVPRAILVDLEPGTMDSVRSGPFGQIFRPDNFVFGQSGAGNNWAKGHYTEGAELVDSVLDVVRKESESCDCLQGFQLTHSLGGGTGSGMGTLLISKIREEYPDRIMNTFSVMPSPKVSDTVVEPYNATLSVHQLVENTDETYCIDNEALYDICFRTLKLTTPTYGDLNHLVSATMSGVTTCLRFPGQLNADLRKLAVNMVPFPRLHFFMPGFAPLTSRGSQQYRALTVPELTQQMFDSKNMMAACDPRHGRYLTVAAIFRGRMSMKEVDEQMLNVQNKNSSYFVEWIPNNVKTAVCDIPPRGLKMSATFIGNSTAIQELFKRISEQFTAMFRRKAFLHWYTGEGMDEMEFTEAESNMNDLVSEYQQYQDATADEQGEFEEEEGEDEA
Sequence of tubulin (P81947 whole entry partner): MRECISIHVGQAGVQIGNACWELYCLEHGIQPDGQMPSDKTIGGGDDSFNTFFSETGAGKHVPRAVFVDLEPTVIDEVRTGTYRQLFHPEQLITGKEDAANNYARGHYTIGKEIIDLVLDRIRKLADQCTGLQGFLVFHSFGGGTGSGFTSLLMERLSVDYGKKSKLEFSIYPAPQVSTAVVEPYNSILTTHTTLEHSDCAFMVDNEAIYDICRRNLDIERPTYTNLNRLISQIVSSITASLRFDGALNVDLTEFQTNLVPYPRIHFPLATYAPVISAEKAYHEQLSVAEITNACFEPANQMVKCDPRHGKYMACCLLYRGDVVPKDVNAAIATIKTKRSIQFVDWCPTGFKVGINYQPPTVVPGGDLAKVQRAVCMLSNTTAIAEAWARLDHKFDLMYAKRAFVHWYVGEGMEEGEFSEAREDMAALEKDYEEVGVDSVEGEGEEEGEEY

Ovarian = assay: NCI 60 five-concentration screen, ovarian subpanel; assay type: cell-based; conditions: Homo sapiens, 48 h, read-out: TGI Ovarian
NSCLC = assay: NCI 60 five-concentration screen, NSCLC subpanel; assay type: cell-based; conditions: Homo sapiens, 48 h, read-out: TGI NSCLC
Colon = assay: NCI 60 five-concentration screen, colon subpanel; assay type: cell-based; conditions: Homo sapiens, 48 h, read-out: GI50 Colon
Melanoma = assay: NCI 60 five-concentration screen, melanoma subpanel; assay type: cell-based; conditions: Homo sapiens, 48 h, read-out: TGI Melanoma
Prostate = assay: cells; assay type: cell-based; conditions: Homo sapiens, 48 h, read-out: TGI Prostate
Breast = assay: NCI 60 five-concentration screen, breast subpanel; assay type: cell-based; conditions: Homo sapiens, 48 h, read-out: TGI Breast

## Cc1cn2c(/C=C3/C(=O)Nc4cc(Cl)ccc43)c(C)nc2s1 [Compound 4]
Full NCI 60 cell panel
  GI50: 2 µM
  IC (TGI): 51.3 µM

## Cc1cn2c(/C=C3/C(=O)Nc4c3ccc3ccccc43)c(C)nc2s1 [Compound 5]
Full NCI 60 cell panel
  IC (TGI): 19.9 µM
HT-29 colon cancer cells [1]
  concentration that induced accumulation of cells in the G2/M phase: 500 nM
HT-29 colon cancer cells [2]
  concentration that triggered cell death (reduction in cell viability): 500 nM
[3]
  activity of effector caspases (DEVDase activity): significantly increased
HT-29 colon cancer cells [4]
  mitochondrial membrane potential (ΔΨm): marked disruption of ΔΨm
HT-29 colon cancer cells [5]
  superoxide formation (intracellular ROS content): marked increase in superoxide formation
Bax
  cellular content of Bax: significant increase in the cellular content of Bax
Akt(Ser473)
  Akt(Ser473) phosphorylation: did not significantly influence
mTOR(Ser2448)
  mTOR(Ser2448) phosphorylation: did not significantly influence
ERK1/2(Thr202/Tyr204)
  ERK1/2(Thr202/Tyr204) phosphorylation/activation: did not significantly influence
JNK(Thr183/Tyr185)
  JNK(Thr183/Tyr185) phosphorylation/activation: did not significantly influence
p38MAPK(Thr180/Tyr182)
  p38MAPK(Thr180/Tyr182) phosphorylation/activation: did not significantly influence
AMPK(Thr172)
  AMPK(Thr172) phosphorylation: did not significantly influence

## Cc1nn2c(/C=C3/C(=O)Nc4ccc(F)cc43)c(C)nc2s1 [Compound 7]
Renal
  IC (TGI): 91.2 µM
Full NCI 60 cell panel
  GI50: 15.1 µM
  IC (TGI): 91.2 µM

## Cc1nn2c(/C=C3/C(=O)Nc4c3ccc3ccccc43)c(C)nc2s1 [Compound 9]
CNS
  IC (TGI): 4.9 µM
Full NCI 60 cell panel
  GI50: 0.5 µM
  IC (TGI): 8.51 µM

## Cc1ccc(-c2nc3sc(C)cn3c2/C=C2/C(=O)Nc3cc(C)c(O)cc32)cc1 [Compound 11]
Leukemia
  IC (TGI): 83.2 µM
Full NCI 60 cell panel
  GI50: 22.9 µM
  IC (TGI): 83.2 µM

## Cc1ccc(-c2nc3sc(C)cn3c2/C=C2/C(=O)N(C)c3ccccc32)cc1 [Compound 12]
Full NCI 60 cell panel
  GI50: 16.6 µM
  IC (TGI): 83.2 µM

## COc1ccc2c(c1)/C(=C\c1c(-c3ccc(C)cc3)nc3sc(C)cn13)C(=O)N2C [Compound 13]
Full NCI 60 cell panel
  GI50: 13.8 µM

## COc1ccc2c(c1)/C(=C\c1c(-c3ccc(Cl)cc3)nc3sc(C)nn13)C(=O)N2 [Compound 16]
Full NCI 60 cell panel
  GI50: 93.3 µM

## Cc1nn2c(/C=C3/C(=O)Nc4ccc(F)cc43)c(-c3ccc(Cl)cc3)nc2s1 [Compound 17]
Full NCI 60 cell panel
  GI50: 37.1 µM
  IC (TGI): 93.3 µM

## COc1cc(-c2nc3sc(C)cn3c2/C=C2/C(=O)Nc3ccccc32)c(Br)c(OC)c1OC [Compound 24]
Full NCI 60 cell panel
  GI50: 28.8 µM
  IC (TGI): 77.6 µM

## O=C1Nc2ccccc2/C1=C\c1c(-c2ccccn2)nc2sccn12 [Compound 28]
Full NCI 60 cell panel
  GI50: 1.15 µM
  IC (TGI): 50.1 µM

## O=C1Nc2ccc(Cl)cc2C1=Cc1c(-c2ccccn2)nc2sccn12 [Compound 29]
Full NCI 60 cell panel
  GI50: 0.83 µM
tubulin
  Inhibition of tubulin assembly IC50 (μM) ± SD: an IC50 could not be obtained

## O=C1Nc2cc(Cl)ccc2C1=Cc1c(-c2ccccn2)nc2sccn12 [Compound 30]
Full NCI 60 cell panel
  GI50: 0.18 µM
  IC (TGI): 14.1 µM

## COc1ccc2c(c1)/C(=C\c1c(-c3ccccn3)nc3sccn13)C(=O)N2 [Compound 31]
Leukemia
  IC (TGI): 0.58 µM
Full NCI 60 cell panel
  IC (TGI): 3.39 µM
HT-29 colon cancer cells [1]
  concentration that induced accumulation of cells in the G2/M phase: 100 nM
HT-29 colon cancer cells [2]
  concentration that triggered cell death (reduction in cell viability): 100 nM
[3]
  activity of effector caspases (DEVDase activity): significantly increased
Akt(Ser473)
  Akt(Ser473) phosphorylation: strongly reduced; also recorded: selectively and strongly inhibited
mTOR(Ser2448)
  mTOR(Ser2448) phosphorylation: no significant effect
ERK1/2(Thr202/Tyr204)
  ERK1/2(Thr202/Tyr204) phosphorylation/activation: slightly decreased
JNK(Thr183/Tyr185)
  JNK(Thr183/Tyr185) phosphorylation/activation: slightly decreased
p38MAPK(Thr180/Tyr182)
  p38MAPK(Thr180/Tyr182) phosphorylation/activation: slightly decreased
AMPK(Thr172)
  AMPK(Thr172) phosphorylation: only slightly inhibited

## COc1nc2sccn2c1/C=C1/C(=O)Nc2ccccc21 [Compound 33]
Full NCI 60 cell panel
  GI50: 0.39 µM
  IC (TGI): 22.9 µM

## COc1nc2sccn2c1/C=C1/C(=O)Nc2cccc(Cl)c21 [Compound 34]
Full NCI 60 cell panel
  IC (TGI): 57.5 µM

## COc1nc2sccn2c1/C=C1/C(=O)Nc2ccc(Cl)cc21 [Compound 35]
Full NCI 60 cell panel
  GI50: 2.82 µM
  IC (TGI): 55 µM

## COc1nc2sccn2c1/C=C1/C(=O)Nc2cc(Cl)ccc21 [Compound 36]
Full NCI 60 cell panel
  GI50: 0.44 µM
  IC (TGI): 31.6 µM

## COc1nc2sccn2c1C=C1C(=O)Nc2ccc(F)cc21 [Compound 37]
Leukemia
  IC (TGI): 52.5 µM
Full NCI 60 cell panel
  GI50: 5.01 µM
  IC (TGI): 52.5 µM

## COc1ccc2c(c1)C(=Cc1c(OC)nc3sccn13)C(=O)N2 [Compound 38]
Full NCI 60 cell panel
  GI50: 0.07 µM
  IC (TGI): 19.1 µM
HT-29 colon cancer cells [1]
  concentration that induced accumulation of cells in the G2/M phase: 100 nM
HT-29 colon cancer cells [2]
  concentration that triggered cell death (reduction in cell viability): 100 nM
[3]
  activity of effector caspases (DEVDase activity): significantly increased
Akt(Ser473)
  Akt(Ser473) phosphorylation: strongly reduced; also recorded: selectively and strongly inhibited
mTOR(Ser2448)
  mTOR(Ser2448) phosphorylation: no significant effect
ERK1/2(Thr202/Tyr204)
  ERK1/2(Thr202/Tyr204) phosphorylation/activation: slightly decreased
JNK(Thr183/Tyr185)
  JNK(Thr183/Tyr185) phosphorylation/activation: slightly decreased
p38MAPK(Thr180/Tyr182)
  p38MAPK(Thr180/Tyr182) phosphorylation/activation: slightly decreased
AMPK(Thr172)
  AMPK(Thr172) phosphorylation: only slightly inhibited

## COc1ccc2c(c1)C(=Cc1c(OC)nc3sccn13)C(=O)N2C [Compound 39]
Leukemia
  IC (TGI): 4.9 µM
Full NCI 60 cell panel
  GI50: 0.54 µM
  IC (TGI): 34.7 µM

## COc1nc2sccn2c1/C=C1/C(=O)N(C)c2ccccc21 [Compound 40]
Ovarian
  IC (TGI): 72.4 µM
Full NCI 60 cell panel
  GI50: 6.31 µM
  IC (TGI): 72.4 µM

## CC[C@]1(O)C[C@H]2CN(CCc3c([nH]c4ccccc34)[C@@](C(=O)OC)(c3cc4c(cc3OC)N(C=O)[C@H]3[C@@](O)(C(=O)OC)[C@H](OC(C)=O)[C@]5(CC)C=CCN6CC[C@]43[C@@H]65)C2)C1 [Vincristine sulfate, reference compound]
Leukemia
  IC (TGI): 15.8 µM
NSCLC
  IC (TGI): 15.8 µM
Colon
  GI50: 0.1 µM
CNS
  IC (TGI): 6.31 µM
Melanoma
  IC (TGI): 7.94 µM
Ovarian
  IC (TGI): 19.9 µM
Renal
  IC (TGI): 19.9 µM
Prostate
  IC (TGI): 6.31 µM
Breast
  IC (TGI): 7.94 µM
Full NCI 60 cell panel
  GI50: 0.2 µM
  IC (TGI): 10 µM
